From ChEMBL document CHEMBL4765230, “Discovery of Orally Efficacious Phosphoinositide 3-Kinase δ Inhibitors with Improved Metabolic Stability” (J Med Chem, 2016) come the findings set out here.

The nature of data set [1]: Chemical stability of the compound at pH 2 phosphate buffer assessed as time required for 50% hydrolytic degradation at 100 ug/ml and 40 degreeC by UPLC-UV analysis. It counts as physicochemical. The settings on record: dose 100 µg/ml, read-out: Time (converted). In a few lines:
(§1)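 Compound diluted from acetonitrile or DMSO stock to 100 μg/mL final in 50 mM phosphate buffer, pH 2 (or pH 7), ionic strength 0.15 M NaCl, 40 °C in autosampler. Timed injections analysed by reverse-phase UPLC-UV (220 nm); pseudo-first-order kobs from ln c vs time; t50 and t90 calculated.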

A short description of data set [2]: Volume of distribution at steady state in rat at 1 mg/kg, iv. The class given is ADME, organism-based. The settings on record: in vivo, read-out: Vdss. In a few lines:
(§2)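 Rats and dog received 1 mg/kg intravenously, formulated in 12% w/v Captisol in water. Volume of distribution was taken at steady state from the iv plasma profile. Three animals per dosing route.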

Data set [3] addresses Phosphatidylinositol 4,5-bisphosphate 3-kinase catalytic subunit gamma isoform (Homo sapiens, UniProt P48736). Nature of the data set: Inhibition of human full length PI3K p110gamma using […] as substrate measured after 30 mins by TR-FRET assay. For orientation: Time-resolved FRET reads energy transfer from a long-lived donor to a nearby acceptor.

The nature of data set [4]: Volume of distribution at steady state in dog at 1 mg/kg, iv. The class given is ADME, organism-based, Canis lupus familiaris. As to conditions: in vivo, read-out: Vdss. A digest of the protocol: as §2
A short description of data set [5]: Clearance in rat at 1 mg/kg, iv. The class given is ADME, organism-based. The settings on record: in vivo.
Data set [6] is described as follows: Oral bioavailability in rat at 5 mg/kg. It counts as ADME, organism-based. The settings on record: in vivo.
Data set [7] in a line: Drug degradation assessed as acid-mediated compound hydrolysis at 40 degreeC measured at 3 hrs. The class given is physicochemical. As to conditions: read-out: Drug degradation. In a few lines: as §1
The nature of data set [8]: Clearance in dog at 1 mg/kg, iv. The settings on record: in vivo. The class given is ADME, organism-based, Canis lupus familiaris.
The target of data set [9] is PI3K p110 beta/p85 alpha (Homo sapiens, UniProt P42338). Nature of the data set: Inhibition of recombinant human full-length N-terminal His-tagged PI3K p110beta/p85alpha using […] as substrate measured after 30 mins by TR-FRET assay. The class given is protein-complex assay.
The nature of data set [10]: Chemical stability of the compound at pH 2 phosphate buffer assessed as time required for 90% hydrolytic degradation at 100 ug/ml and 40 degreeC by UPLC-UV analysis. As to conditions: in the assay text read “10% hydrolytic degradation” for “90% hydrolytic degradation”, dose 100 µg/ml. It counts as physicochemical. A digest of the protocol:
as §1

Data set [11] has as its target PI3-kinase p110-alpha/p85-alpha (Homo sapiens, UniProt P42336). Description: Inhibition of human full length PI3K p110alpha/p85alpha using […] as substrate measured after 30 mins by TR-FRET assay. The class given is protein-complex assay.
The target in data set [12] is T1, Phosphatidylinositol 4,5-bisphosphate 3-kinase catalytic subunit delta isoform (Homo sapiens, UniProt O00329).
T1 sequence (O00329 whole entry): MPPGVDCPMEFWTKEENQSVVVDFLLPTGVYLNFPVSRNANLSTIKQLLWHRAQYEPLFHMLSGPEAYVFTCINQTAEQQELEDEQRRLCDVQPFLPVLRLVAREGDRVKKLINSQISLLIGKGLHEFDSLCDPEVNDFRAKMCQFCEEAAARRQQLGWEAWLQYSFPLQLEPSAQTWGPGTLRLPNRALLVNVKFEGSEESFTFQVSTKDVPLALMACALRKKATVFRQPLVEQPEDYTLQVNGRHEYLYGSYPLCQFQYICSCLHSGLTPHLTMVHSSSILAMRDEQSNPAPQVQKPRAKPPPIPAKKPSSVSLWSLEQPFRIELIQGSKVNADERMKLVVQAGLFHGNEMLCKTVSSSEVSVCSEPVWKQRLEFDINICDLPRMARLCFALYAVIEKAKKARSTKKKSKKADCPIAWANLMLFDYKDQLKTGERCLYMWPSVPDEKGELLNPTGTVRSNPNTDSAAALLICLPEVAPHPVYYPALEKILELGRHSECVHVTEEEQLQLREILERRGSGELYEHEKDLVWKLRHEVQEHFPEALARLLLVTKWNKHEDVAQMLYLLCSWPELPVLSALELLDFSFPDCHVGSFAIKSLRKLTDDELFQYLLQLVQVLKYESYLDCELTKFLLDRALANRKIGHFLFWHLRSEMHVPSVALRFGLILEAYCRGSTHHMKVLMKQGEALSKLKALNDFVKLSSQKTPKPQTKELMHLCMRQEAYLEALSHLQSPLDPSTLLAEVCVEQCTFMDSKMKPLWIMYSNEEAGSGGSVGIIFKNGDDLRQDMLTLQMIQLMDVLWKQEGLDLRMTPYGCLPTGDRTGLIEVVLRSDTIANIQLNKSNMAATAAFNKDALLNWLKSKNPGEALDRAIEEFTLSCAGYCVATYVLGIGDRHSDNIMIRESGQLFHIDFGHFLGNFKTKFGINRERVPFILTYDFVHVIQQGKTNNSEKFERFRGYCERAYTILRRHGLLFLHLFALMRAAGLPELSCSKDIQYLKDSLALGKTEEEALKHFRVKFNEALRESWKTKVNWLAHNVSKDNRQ
Nature of the data set: Inhibition of PI3Kdelta in human whole blood assessed as reduction in anti-FCepsilonR1 mAb-stimulated basophil activation preincubated for 60 mins followed by anti-FCepsilonR1 mAb stimulation and measured after 25 mins by flow cytometry analysis. The class given is tissue-based.

A short description of data set [13]: Selectivity index, ratio of IC50 for inhibition of human full length PI3K p110gamma to IC50 for inhibition of human full length PI3K p110delta/p85alpha.
The nature of data set [14]: Selectivity index, ratio of IC50 for inhibition of human full length PI3K p110alpha/p85alpha to IC50 for inhibition of human full length PI3K p110delta/p85alpha.
The nature of data set [15]: Half life in rat at 1 mg/kg, iv. The settings on record: in vivo. It counts as ADME, organism-based.
The nature of data set [16]: Volume of distribution at steady state in cynomolgus monkey at 1 mg/kg, iv. It counts as ADME, organism-based, Macaca fascicularis. As to conditions: in vivo, read-out: Vdss.
The nature of data set [17]: Half life in dog at 1 mg/kg, iv. It counts as ADME, organism-based, Canis lupus familiaris. As to conditions: in vivo.
A short description of data set [18]: Selectivity index, ratio of IC50 for inhibition of recombinant human full-length N-terminal His-tagged PI3K p110beta/p85alpha to IC50 for inhibition of human full length PI3K p110delta/p85alpha.
Data set [19] in a line: Half life in cynomolgus monkey at 1 mg/kg, iv. The settings on record: in vivo. The class given is ADME, organism-based, Macaca fascicularis.
The nature of data set [20]: Clearance in cynomolgus monkey at 1 mg/kg, iv. It counts as ADME, organism-based, Macaca fascicularis. The settings on record: in vivo.
The nature of data set [21]: Thermal stability of compound assessed as half life at 40 degreeC measured over 72 hrs by HPLC analysis. The class given is physicochemical.
In data set [22] the target is PI3-kinase p110-delta/p85-alpha (Homo sapiens, UniProt O00329). Description: Inhibition of human full length PI3K p110delta/p85alpha using […] as substrate measured after 30 mins by TR-FRET assay. It counts as protein-complex assay.
A short description of data set [23]: Chemical stability assessed as time taken for hydrolytic degradation at pH 2. The class given is physicochemical. As to conditions: buffer. In a few lines: as §1

SMILES strings stand for the structures. Bounds are passed on as bounds.

PI3-kinase p110-alpha/p85-alpha, sequence (P27986 whole entry, canonical isoform): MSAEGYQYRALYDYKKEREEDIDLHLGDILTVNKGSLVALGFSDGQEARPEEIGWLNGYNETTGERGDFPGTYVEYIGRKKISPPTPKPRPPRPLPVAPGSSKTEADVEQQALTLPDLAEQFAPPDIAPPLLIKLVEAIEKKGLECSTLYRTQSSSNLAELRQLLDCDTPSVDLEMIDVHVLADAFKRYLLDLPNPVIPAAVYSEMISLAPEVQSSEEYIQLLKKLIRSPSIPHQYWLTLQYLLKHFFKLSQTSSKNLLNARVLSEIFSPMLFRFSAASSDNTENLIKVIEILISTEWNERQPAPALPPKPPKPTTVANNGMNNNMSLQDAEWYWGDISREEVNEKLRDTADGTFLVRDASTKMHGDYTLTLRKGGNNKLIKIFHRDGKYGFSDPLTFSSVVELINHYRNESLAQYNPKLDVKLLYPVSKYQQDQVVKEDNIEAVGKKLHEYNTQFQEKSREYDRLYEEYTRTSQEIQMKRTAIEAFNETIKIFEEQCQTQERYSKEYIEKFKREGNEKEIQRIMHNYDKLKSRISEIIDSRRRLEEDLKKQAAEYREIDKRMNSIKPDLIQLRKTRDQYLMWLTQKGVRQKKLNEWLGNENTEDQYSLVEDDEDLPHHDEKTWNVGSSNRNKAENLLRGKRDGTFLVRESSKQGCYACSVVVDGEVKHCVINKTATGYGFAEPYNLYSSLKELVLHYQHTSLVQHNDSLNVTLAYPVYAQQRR
PI3-kinase p110-alpha/p85-alpha, sequence (P42336 whole entry, canonical isoform): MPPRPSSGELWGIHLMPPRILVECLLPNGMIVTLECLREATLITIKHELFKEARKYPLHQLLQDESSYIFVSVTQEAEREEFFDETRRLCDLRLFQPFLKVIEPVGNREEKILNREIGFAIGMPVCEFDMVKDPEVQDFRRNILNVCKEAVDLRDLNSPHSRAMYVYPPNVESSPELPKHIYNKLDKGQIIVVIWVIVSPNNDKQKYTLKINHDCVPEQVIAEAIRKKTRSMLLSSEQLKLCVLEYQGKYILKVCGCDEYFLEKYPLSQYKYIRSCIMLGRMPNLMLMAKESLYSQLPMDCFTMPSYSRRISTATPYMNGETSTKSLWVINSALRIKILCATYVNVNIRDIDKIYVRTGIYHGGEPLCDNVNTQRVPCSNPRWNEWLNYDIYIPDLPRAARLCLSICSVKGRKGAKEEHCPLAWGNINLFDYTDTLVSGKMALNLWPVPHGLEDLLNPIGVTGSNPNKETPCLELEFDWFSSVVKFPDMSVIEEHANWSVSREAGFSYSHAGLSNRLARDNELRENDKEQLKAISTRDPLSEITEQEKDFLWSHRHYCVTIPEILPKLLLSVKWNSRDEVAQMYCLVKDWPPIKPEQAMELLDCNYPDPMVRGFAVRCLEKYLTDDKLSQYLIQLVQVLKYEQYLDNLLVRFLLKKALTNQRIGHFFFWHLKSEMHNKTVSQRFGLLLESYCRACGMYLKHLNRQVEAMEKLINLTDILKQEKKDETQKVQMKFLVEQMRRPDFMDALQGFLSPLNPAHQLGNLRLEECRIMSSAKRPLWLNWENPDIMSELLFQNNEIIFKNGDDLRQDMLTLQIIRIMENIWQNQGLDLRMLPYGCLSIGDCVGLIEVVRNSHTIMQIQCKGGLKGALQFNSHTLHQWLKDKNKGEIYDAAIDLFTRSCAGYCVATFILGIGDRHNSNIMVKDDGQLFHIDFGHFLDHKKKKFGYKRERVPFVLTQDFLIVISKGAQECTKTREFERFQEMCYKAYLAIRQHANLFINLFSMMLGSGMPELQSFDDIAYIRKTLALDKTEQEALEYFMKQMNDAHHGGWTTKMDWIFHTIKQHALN
PI3K p110 beta/p85 alpha, sequence (P27986 whole entry): as the sequence (P27986 whole entry, canonical isoform) above
PI3K p110 beta/p85 alpha, sequence (P42338 whole entry): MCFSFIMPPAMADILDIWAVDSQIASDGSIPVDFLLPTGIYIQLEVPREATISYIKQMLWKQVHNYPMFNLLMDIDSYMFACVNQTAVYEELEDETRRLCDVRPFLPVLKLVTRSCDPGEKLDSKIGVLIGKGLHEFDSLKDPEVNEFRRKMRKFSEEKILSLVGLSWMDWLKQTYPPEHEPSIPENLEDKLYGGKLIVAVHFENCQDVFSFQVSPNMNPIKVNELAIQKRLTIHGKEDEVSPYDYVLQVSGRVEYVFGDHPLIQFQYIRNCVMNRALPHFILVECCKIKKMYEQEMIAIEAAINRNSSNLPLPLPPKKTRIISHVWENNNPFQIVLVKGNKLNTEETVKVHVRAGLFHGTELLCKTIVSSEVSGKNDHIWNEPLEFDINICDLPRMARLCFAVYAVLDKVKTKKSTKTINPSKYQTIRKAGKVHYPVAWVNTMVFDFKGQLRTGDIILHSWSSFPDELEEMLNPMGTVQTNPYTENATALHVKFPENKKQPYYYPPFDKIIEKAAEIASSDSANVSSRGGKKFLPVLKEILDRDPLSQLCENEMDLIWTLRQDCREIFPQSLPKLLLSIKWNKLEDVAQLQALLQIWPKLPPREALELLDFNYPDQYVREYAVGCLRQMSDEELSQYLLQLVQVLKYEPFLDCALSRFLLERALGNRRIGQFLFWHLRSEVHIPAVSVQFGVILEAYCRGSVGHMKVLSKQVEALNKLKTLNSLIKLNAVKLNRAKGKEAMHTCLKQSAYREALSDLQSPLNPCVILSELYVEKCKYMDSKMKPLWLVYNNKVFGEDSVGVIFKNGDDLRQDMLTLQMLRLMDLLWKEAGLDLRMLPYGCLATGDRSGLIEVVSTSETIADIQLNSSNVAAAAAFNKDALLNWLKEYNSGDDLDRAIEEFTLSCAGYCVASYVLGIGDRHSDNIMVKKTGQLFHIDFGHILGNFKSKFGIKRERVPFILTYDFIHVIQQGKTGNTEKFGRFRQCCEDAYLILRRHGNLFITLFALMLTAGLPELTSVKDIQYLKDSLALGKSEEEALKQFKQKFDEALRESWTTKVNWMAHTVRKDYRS
Phosphatidylinositol 4,5-bisphosphate 3-kinase catalytic subunit gamma isoform, sequence (P48736 whole entry, canonical isoform): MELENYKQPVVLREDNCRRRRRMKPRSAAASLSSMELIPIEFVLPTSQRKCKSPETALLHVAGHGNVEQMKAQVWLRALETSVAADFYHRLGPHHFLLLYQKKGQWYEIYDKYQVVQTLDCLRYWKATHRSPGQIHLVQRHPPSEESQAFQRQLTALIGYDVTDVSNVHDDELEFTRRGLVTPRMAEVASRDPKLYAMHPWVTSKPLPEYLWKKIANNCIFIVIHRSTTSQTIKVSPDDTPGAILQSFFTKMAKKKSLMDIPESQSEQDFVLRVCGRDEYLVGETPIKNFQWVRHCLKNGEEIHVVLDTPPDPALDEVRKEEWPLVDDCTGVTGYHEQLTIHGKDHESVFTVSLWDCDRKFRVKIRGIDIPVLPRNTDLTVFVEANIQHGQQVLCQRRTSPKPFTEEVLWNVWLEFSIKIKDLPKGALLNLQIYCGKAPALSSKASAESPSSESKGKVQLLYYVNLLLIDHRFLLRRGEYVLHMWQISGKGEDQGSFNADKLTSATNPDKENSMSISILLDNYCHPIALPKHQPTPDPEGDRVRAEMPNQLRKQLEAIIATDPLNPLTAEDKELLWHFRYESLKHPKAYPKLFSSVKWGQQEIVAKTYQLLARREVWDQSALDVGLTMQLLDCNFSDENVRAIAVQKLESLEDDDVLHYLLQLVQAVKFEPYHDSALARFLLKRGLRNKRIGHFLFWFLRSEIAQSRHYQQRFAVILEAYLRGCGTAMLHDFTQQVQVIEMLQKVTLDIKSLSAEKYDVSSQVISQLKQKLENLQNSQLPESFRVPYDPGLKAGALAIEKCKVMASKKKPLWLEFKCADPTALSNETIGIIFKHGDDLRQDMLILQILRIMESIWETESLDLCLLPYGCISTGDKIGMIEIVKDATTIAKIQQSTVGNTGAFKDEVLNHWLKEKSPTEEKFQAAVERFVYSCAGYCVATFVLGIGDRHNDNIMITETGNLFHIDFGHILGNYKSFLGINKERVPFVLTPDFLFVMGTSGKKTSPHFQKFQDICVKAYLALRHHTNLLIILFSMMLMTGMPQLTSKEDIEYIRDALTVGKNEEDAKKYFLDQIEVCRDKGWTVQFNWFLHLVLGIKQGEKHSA
PI3-kinase p110-delta/p85-alpha, sequence (P27986 whole entry, one chain of several): as the sequence (P27986 whole entry, canonical isoform) above

Take `C[C@H](Nc1nc(N)nc(N)c1C#N)c1nc2c(F)ccc(Cl)c2c(=O)n1-c1cccnc1`: the half-life at 100 ug/ml in [1] was 19 h. Also, the Vd amounted to 3.2 L/kg in [2] and 0.51 L/kg in data set [4]. The figures for the IC50 in data set [3], in data set [9] and in data set [11] were 51 nM, 46 nM and 770 nM, respectively. Further, the values for the clearance in data set [5] and in [8] were 26.7 mL/min/kg and 3.5 mL/min/kg, respectively. Moreover, the bioavailability (in general, the share of a dose that reaches the circulation, judged against a reference dose that is usually intravenous) in data set [6] amounted to 24%. Besides, in [7], the degraded at 3 h came to 10%. Moreover, the Time in data set [10] turned out to be 2.8 h. Also, in data set [12], the EC50 (usually the concentration at which the effect is half-maximal) came out at 0.5 nM.

As for `C[C@H](Nc1nc(N)nc(N)c1C#N)c1nc2cccc(Cl)c2c(=O)n1-c1cccnc1`, the Ratio IC50 came to 120 in data set [13], 1700 in [14] and 160 in data set [18]. In data set [1], the half-life at 100 ug/ml was 2.7 h. In addition, the Vd in data set [2] was determined as 1.9 L/kg; in data set [4], 0.9 L/kg; in data set [16] it was 0.5 L/kg. Moreover, the IC50 (as a rule, the concentration that inhibits the measured activity by half) in data set [3] amounted to 72 nM; in data set [9], 100 nM; in [11], 1030 nM. In addition, the half-life is 2.5 h in data set [15], 5.6 h in data set [17] and 4.9 h in data set [19]. The clearance – broadly, the volume of plasma or blood freed of the substance per unit of time – in [5] is 25 mL/min/kg; in data set [8], 3.33 mL/min/kg; in data set [20] it was 1.67 mL/min/kg. The bioavailability in [6] was found to be 42%. The Time in data set [10] was 0.2 h. Also, the EC50 in [12] worked out at 0.9 nM.

With `Cc1c(F)cncc1-n1c([C@H](C)Nc2nc(N)nc(N)c2C#N)nc2cccc(Cl)c2c1=O` (stereo in doubt; 27), the half-life in [21] was 1750 h. For the same molecule, in data set [1], the half-life at 100 ug/ml is 30 h. In addition, the IC50 in data set [22] was 0.3 nM; in data set [3] it was 25 nM; in [9], 120 nM; in data set [11], 1200 nM. Besides, the Time is 4.6 h in data set [10] and more than 3 h in data set [23].
